Results: ChEMBL document CHEMBL1138047, “Synthesis and biological evaluation of 2-amino-3-(3',4',5'-trimethoxybenzoyl)-5-aryl thiophenes as a new class of potent antitubulin agents” (J Med Chem, 2006)
Activity calls are given as the source filed them. The calls are words filed in the database; no cut-off is given here.

Assays:
K562 [1] = assay: Induction of apoptosis in K562 cell line; format: functional, Homo sapiens
K562 [2] = assay: Antiproliferative activity against human K562 cell line; format: functional, cell-based
In short: (§1)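 Exponentially growing cells in RPMI 1640 with 10% fetal calf serum, 2 mM L-glutamine, […], penicillin/streptomycin were exposed to increasing drug concentrations (DMSO stock 1 mg/mL, final DMSO ≤0.01%, matched DMSO controls). Cells counted by Coulter counter after 48 h. IC50 = concentration giving 50% inhibition versus untreated controls. Duplicate cultures per concentration, ≥3 independent experiments, mean ± SE.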

L1210 = assay: Antiproliferative activity against mouse L1210 cell line; format: functional, cell-based; in short: as §1
Tubulin = Tubulin (Bos taurus, UniProt Q6B856+Q862L2+Q862F3); assay: Inhibition of tubulin polymerization in bovine brain by tubulin assembly assay
In short: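 Purified bovine brain tubulin (10 µM) in glutamate buffer was preincubated with a concentration range of compound at 30 °C, then cooled to 0 °C. GTP was added, the mixture rewarmed to 30 °C and assembly followed by turbidity.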

Tubulin (Bos taurus) = assay: Inhibition of [3H]colchicine binding to tubulin at 1 uM
K562 [3] = assay: Cell cycle arrest in K562 cells at sub-G1 phase cell; format: functional, cell-based; conditions: Homo sapiens
In short: (§2)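 K562 cells cultured with compound at 3 or 10 nM, or at levels giving 50% and 75% growth inhibition, versus untreated cells. Cells (1 × 10⁶) stained with propidium iodide for 30 min. Sub-G1 (DNA-breakage) fraction measured by flow cytometry.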

K562 [4] = assay: Cell cycle arrest in K562 cells at sub-G1 phase cell at 10 nM; format: functional, cell-based; conditions: Homo sapiens; in short: as §2
K562 [5] = assay: Cell cycle arrest in K562 cells at sub-G1 phase cell at 3 nM; format: functional, cell-based; conditions: Homo sapiens; in short: as §2
K562 [6] = assay: Cell cycle arrest in K562 cells at G2/M phase; format: functional, cell-based; conditions: Homo sapiens
In short: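 K562 cells cultured 24 h with compound at concentrations giving 25%, 50% and 75% growth inhibition, or without compound. Cells (1 × 10⁶) stained with propidium iodide for 30 min and analysed by flow cytometry for G1, S, G2/M and sub-G1 fractions. DMSO vehicle.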

Row | IC50 (K562 [2]) [nM] | IC50 (L1210) [nM] | IC50 (Tubulin) [nM] | inhibition (Tubulin (Bos taurus)) [%] | Compound | further results
1 | 4.72 | 3.52 | 1100 | 71 | COc1cc(C(=O)c2cc(-c3ccc(C)cc3)sc2N)cc(OC)c1OC | Activity (K562 [1]): 20.5%; Activity (K562 [3]): Active
2 | 4.47 | 6.52 | 1700 | 64 | COc1ccc(-c2cc(C(=O)c3cc(OC)c(OC)c(OC)c3)c(N)s2)cc1 | –
3 | 8500 | 6950 | – | – | COc1cc(C(=O)c2c(N)sc(-c3ccccc3)c2-c2ccccc2)cc(OC)c1OC | –
4 | 4670 | > 10000 | – | – | COc1ccc(C(=O)c2cc(-c3ccccc3)sc2N)cc1 | –
5 | 7.75 | 9 | – | – | COc1ccccc1-c1cc(C(=O)c2cc(OC)c(OC)c(OC)c2)c(N)s1 | –
6 | 14.7 | 6.96 | 980 | 68 | COc1cc(C(=O)c2cc(-c3ccc(Cl)cc3)sc2N)cc(OC)c1OC | –
7 | 85.5 | 537 | – | – | COc1ccc(C(=O)c2cc(-c3ccccc3)sc2N)cc1OC | –
8 | 6.42 | 18.2 | 2200 | 37 | COc1cc(C(=O)c2c(N)sc(-c3ccccc3)c2C)cc(OC)c1OC | –
9 | 1270 | 3150 | – | – | COc1cc(C(=O)c2ccsc2N)cc(OC)c1OC | –
10 | > 10000 | > 10000 | – | – | COc1cc(C(=O)c2c(-c3ccccc3)csc2N)cc(OC)c1OC | –
11 | 1680 | 4250 | – | – | COc1cc(C(=O)c2cc(Br)sc2N)cc(OC)c1OC | –
12 | 1490 | 1320 | – | – | CCCCCc1cc(C(=O)c2cc(OC)c(OC)c(OC)c2)c(N)s1 | –
13 | 3.75 | 2.52 | 1900 | 60 | COc1cc(C(=O)c2cc(-c3ccccc3)sc2N)cc(OC)c1OC | Activity (K562 [1]): 87.5%; Activity (K562 [4]): Active; Activity (K562 [3]): Active; Activity (K562 [5]): Active
14 | 342 | 1150 | – | – | COc1cc(C(=O)c2cc(I)sc2N)cc(OC)c1OC | –
15 | 790 | 3900 | – | – | COc1cc(C(=O)c2c(N)sc(C)c2C)cc(OC)c1OC | –
16 | 1100 | 1650 | – | – | COc1cc(C(=O)c2cc(-c3ccc(OC)c(OC)c3OC)sc2N)cc(OC)c1OC | –
17 | 70.3 | 73.7 | – | – | COc1cc(C(=O)c2cc(-c3ccc(C(F)(F)F)cc3)sc2N)cc(OC)c1OC | –
18 | 2.82 | 2.15 | 1100 | 82 | COc1cc(C(=O)c2cc(-c3ccc(F)cc3)sc2N)cc(OC)c1OC | Activity (K562 [1]): 64.5%; Activity (K562 [3]): Active; Activity (K562 [6]): Dose-dependent effect
19 | 219 | 262 | – | – | COc1cc(C(=O)c2c(C)csc2N)cc(OC)c1OC | –
20 | 10.1 | 20.8 | 1700 | 58 | COc1cccc(-c2cc(C(=O)c3cc(OC)c(OC)c(OC)c3)c(N)s2)c1 | –
21 | 9000 | > 10000 | – | – | CCc1cc(C(=O)c2cc(OC)c(OC)c(OC)c2)c(N)s1 | –
22 | 362 | 337 | – | – | COc1cc(C(=O)c2cc(-c3ccc(Cl)c(Cl)c3)sc2N)cc(OC)c1OC | –

Row | Compound | IC50 (K562 [2]) [nM] | IC50 (L1210) [nM] | IC50 (Tubulin) [nM] | inhibition (Tubulin (Bos taurus)) [%] | further results
23 | COc1ccc(/C=C\c2cc(OC)c(OC)c(OC)c2)cc1O [COMBRETASTATIN A4] | 3.6 | 8.3 | – | – | –
